# Bioassay records from PubChem BioAssay.
# Compounds with a hit are over-represented: about 3.1% of the library has one in this group of screens.
# Cneo AK release = Cryptococcus neoformans lysis via adenylate kinase release | C. neoformans lysis, adenylate kinase release luminescence, 4 h; normalised: neutral wells 0, clomiphene wells 100 | lysis activity, % at 15 µM | actives 0.2% (n = 360,000) | AID 651654;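 active = mean lysis activity across replicates of at least 80%, whatever share of replicates individually reach that level; inactive = mean lysis activity below 80%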
#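 Schedule: static 4 h at 37 °C with compound, 1 h detection; system: C. neoformans cells; benchmarks: Clomiphene as positive control; buffer or medium: fresh YPD medium; measure: luminescence rise reflecting yeast cell lysis; measured by: luminescent adenylate kinase detection reagent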
# Ecoli rRNA inh = inhibits bacterial ribosomal RNA function over humanized ribosomes. E. coli WT GFP vs humanized-ribosome RFP mutants, fluorescence, 24 h; active compounds read low; DMSO median 0, no signal -100. actives 1.6% (n = 350,000). GFP signal change (wild-type ribosome), % (no concentration beside the values). AID 720706;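 active = significant combined selectivity score with lowered wild-type GFP, culture density cut under 30%, mutant RFP and density less affected; inactive = any of these conditions unmet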
# E-sel inducer = E-selectin induction on HUVECs | actives 0.37% (n = 260,000) | activation, % at 7.58 µM | HUVEC E-selectin immunofluorescence imaging; normalized: neutral wells 0, TNF-alpha wells 100;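 active = mean E-selectin-positive cell signal at least 10% of the positive control, reached in at least 60% of replicates, without over 20% cell loss; inconclusive = no rule given, readout overlaps actives, possibly toxicity-flagged; inactive = the rest, including those meeting only one limit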
# Target sequence (P16581 whole entry, looked up): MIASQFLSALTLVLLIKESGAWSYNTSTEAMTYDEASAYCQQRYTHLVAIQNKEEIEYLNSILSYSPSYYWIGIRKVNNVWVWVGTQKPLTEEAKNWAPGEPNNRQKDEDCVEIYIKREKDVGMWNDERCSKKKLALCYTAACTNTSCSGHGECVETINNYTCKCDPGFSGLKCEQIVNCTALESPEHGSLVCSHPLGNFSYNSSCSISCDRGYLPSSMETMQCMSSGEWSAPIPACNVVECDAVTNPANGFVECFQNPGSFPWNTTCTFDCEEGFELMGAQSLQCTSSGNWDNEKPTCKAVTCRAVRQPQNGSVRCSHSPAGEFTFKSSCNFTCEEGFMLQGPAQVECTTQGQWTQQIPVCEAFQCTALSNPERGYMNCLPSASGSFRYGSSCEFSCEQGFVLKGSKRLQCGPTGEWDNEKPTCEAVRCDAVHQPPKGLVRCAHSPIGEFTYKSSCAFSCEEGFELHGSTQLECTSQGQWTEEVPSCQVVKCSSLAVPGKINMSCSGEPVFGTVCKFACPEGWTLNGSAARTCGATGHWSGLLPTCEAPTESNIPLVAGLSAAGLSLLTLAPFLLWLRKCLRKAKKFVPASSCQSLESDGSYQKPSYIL
#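 Test system: HUVEC; input: 3,000 HUVEC/well; measured by: immunofluorescence imaging; read-out: % PE-positive cells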
# miR-122 sensor = miR-122 inhibition in Huh7 cells | Huh7 miR-122 Renilla luciferase sensor, 48 h; neutral wells = 0, positive control = 100 | activation (reporter increase), % at 12.5 µM | actives 0.3% (n = 340,000);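 active = mean replicate activation score at least 90 and every replicate individually at or above 90; inconclusive = only one of the two criteria met; inactive = neither criterion met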;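 note: higher luciferase means less miR-122 activity so hits act as miR-122 inhibitors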
# DENV2 CPE = DENV2-induced cell death inhibition; DENV2-infected cells, cytopathic effect rescue, plate reader; CPE inhibition, % at 9.99 µM; actives 1.7% (n = 350,000); in the data active = CPE inhibition above about 20%, passing the limit was not always enough; inconclusive = no clear call, values can overlap the other calls; tested in BHK-21 cells;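 note: 0% = median of neutral control wells and 100% = median of positive control wells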
# * = called active by the depositor; ? = inconclusive; . = not tested or not shown; [ ] = another dose, or the depositor's remark.
SMILES,Cneo AK release,Ecoli rRNA inh,E-sel inducer,miR-122 sensor,DENV2 CPE
Cc1ccccc1-c1ccc([C@@H]2[C@H]3CN(C(=O)Cc4ccccn4)CCCCN3[C@H]2CO)cc1,-0.4,2.1,-0.2,1.8[16.7 µM],-6.9
CC[C@H](C)[C@@H]1NC(=O)CNC(=O)c2csc(n2)[C@H](C(C)(C)O)OC(=O)C(C)(C)[C@H](CCCC(C)(Cl)Cl)OC(=O)c2csc1n2,278.8*,-1.7,0.0,-17.2,3.1
CC(=NCCO)c1c(O)n(C2CCCCC2)c(=O)[nH]c1=O,2.6,.,.,.,.
O=C(Cc1ccccn1)N1CCCCN2[C@@H](CO)[C@@H](c3ccc(Br)cc3)[C@@H]2C1,0.6,4.9,0.4,11.3[16.7 µM],32.9*
OC[C@H]1Nc2ccc(C#Cc3cccnc3)cc2[C@H]2NCC[C@H]21,.,4.6,0.4,.,12.0
CN1/C(=C\C=C2C(=O)NC(=O)NC2=O)C(C)(C)c2ccccc21,.,20.5,.,.,-3.3
O=C(Cc1ccccn1)N1CCCCN2[C@H](CO)[C@@H](c3ccc(-c4ccccc4)cc3)[C@H]2C1,0.2,7.8,0.3,3.5[16.7 µM],6.3
C[C@@H]1CN([C@@H](C)CO)C(=O)c2c(c3ccccc3n2C)-c2ccccc2CO[C@H]1CN(C)C(=O)Oc1ccccc1,.,-3.6,-0.1,.,-4.2
CN(C)CC#Cc1ccc([C@@H]2[C@H]3CN(C(=O)Cc4ccccn4)CCCCN3[C@H]2CO)cc1,0.3,2.0,0.0,5.7[16.7 µM],30.2*
COC(=O)[C@@H]1[C@@H](CO)[C@@H]2Cn3c(ccc(-c4ccc(F)cc4)c3=O)[C@H]1N2Cc1ccccc1,1.3,-1.2,-0.3,-1.5[16.7 µM],-6.4
O=c1[nH]c2ccccc2n1C1CCN(C(c2cccc3ccccc23)c2nnnn2-c2ccc3c(c2)OCCO3)CC1 (centres undefined),0.6,17.7,22.8,-12.4,24.5*
Cc1c(N=Nc2c(O)n(-c3ccc(Br)cc3)c(=O)[nH]c2=O)c(=O)n(-c2ccccc2)n1C,1.1,-35.5*,.,-3.2,-4.9
CC(C)NC(=O)N1C[C@@H]2C(c3ccccc3)[C@H](C1)N2CC1CC1 (some centres undefined),.,0.3,.,.,.
C[C@]12CC[C@@H](O)CC1=CCC1C2CC[C@@]2(C)C1C[C@@H](F)[C@H]2O (some centres undefined),0.9,-36.9,-0.1,-1.9,32.7*
Cc1ccc(N)c(N)c1,-7.4,0.4,.,-1.3,-9.7
COc1ccc(NP(=O)(Oc2cccc(C)c2)Oc2cccc(C)c2)cc1OC,.,-18.5*,2.9,.,-5.7
CSCCC(NC(=O)CCC(=O)OC1CC[C@H]2[C@@H]3CC[C@H]4CC(=O)CC[C@]4(C)[C@H]3CC[C@]12C)C(=O)O (some centres undefined),-2.4,-24.4*,0.0,-4.0,-11.6
CCN1[C@@H]2Cn3c(ccc(-c4cccc(C(=O)N(C)C)c4)c3=O)[C@H]1[C@@H](C(=O)OC)[C@@H]2CO,-4.2,1.8,0.3,2.9[16.7 µM],-3.1
CN(C)C(=O)On1c(-c2ccccc2)nc2ccc(Cl)cc21,.,.,.,0.8,.
CCOc1ccc(-c2cc(C)[n+](CCN3CCOCC3)c(-c3ccc(OCC)cc3)c2)cc1,.,-53.4*,-0.4,.,-4.5
Cc1ccc(N)cc1N,5.0,0.2,.,-3.9,66.0*
Cc1ccc(OP(=O)(Nc2cccc(C)c2)Oc2ccc(C)cc2)cc1,4.0,2.9,0.2,187.1*,10.6
Cc1cccc(S(=O)(=O)N2[C@@H]3Cn4c(ccc(-c5ccncc5)c4=O)[C@H]2[C@@H](C(=O)O)[C@@H]3CO)c1,1.6,3.7,0.2,-5.8[16.7 µM],?
O=C(NCCN1CCC2(CC1)C(=O)NCN2c1ccccc1)c1ccccc1F,.,14.3,-0.1,.,30.8*
O=C(Cc1cccnc1)N1CCCCN2[C@@H](CO)[C@@H](c3ccc(C#CC4CC4)cc3)[C@@H]2C1,-2.3,.,.,6.1[16.7 µM],-1.7
SMILES,Cneo AK release,Ecoli rRNA inh,E-sel inducer,miR-122 sensor,DENV2 CPE
CCN(CC)P(=O)(Oc1ccccc1)Oc1ccccc1,5.5,-31.6*,-0.1,6.0,5.0
O=C(Cc1cccnc1)N1CCCCN2[C@H](CO)[C@@H](c3ccc(/C=C/c4ccccc4)cc3)[C@@H]2C1,-0.4,-57.6,-0.6,-2.1[16.7 µM],-8.7
COC(=O)C1=C(C(=O)OC)SC2(S1)C(C(=O)OC)=C(C(=O)OC)Sc1c2ssc1=O,.,-23.2*,0.7,.,-3.5
Cc1[nH]c2ccc(OCc3ccccc3)cc2c1CCN,-0.3,9.2,0.2,-5.1,-0.6
O=C1NC(=O)C(CCc2ccncc2)(Cc2cccc(Cl)c2Cl)C(=O)N1c1ccc(Br)cc1 (centres undefined),11.1,.,2.1,491.1*,.
COC(=O)[C@@H]1[C@@H](CO)[C@@H]2Cn3c(ccc(-c4ccccc4F)c3=O)[C@H]1N2C(=O)C1CCC1,-7.1,1.8,-0.3,4.4[16.7 µM],1.9
Cc1c(N=Nc2c(O)[nH]c(=O)[nH]c2=O)c(=O)n(-c2ccccc2)n1C,.,23.9,0.0,4.9,-6.0
CCN(CC)S(=O)(=O)c1ccc(C)c(NCC(=O)Nc2ccc(C#N)c(Cl)c2)c1,-3.7,.,15.4,119.2*,.
COc1ccc(NP(=O)(Oc2ccc(Cl)cc2)Oc2ccc(Cl)cc2)cc1OC,-1.4,-5.7,.,136.5*,13.1
O=c1cc(C2CCNCC2)[nH][nH]1,0.9,.,.,155.7*,.
NCCc1c(Cc2ccccc2)[nH]c2ccccc12,2.2,-19.9*,4.4,-1.9,-3.7
C/C(=N\NC(=O)c1ccccc1Cl)c1c(O)n(C2CCCCC2)c(=O)[nH]c1=O,4.8,-32.5*,.,-2.2,9.1
COC(=O)[C@@H]1[C@@H](CO)[C@@H]2Cn3c(ccc(-c4cccc(OC)c4)c3=O)[C@H]1N2C(=O)c1cnccn1,0.0,-2.3,-0.1,-4.4[16.7 µM],-11.6
COC(=O)[C@@H]1[C@@H](CO)[C@@H]2Cn3c(ccc(-c4ccccc4F)c3=O)[C@H]1N2,1.3,1.7,-0.4,.,1.2
CCN1/C(=C/C=C/C2=[N+](CC)c3ccccc3C2(C)C)C(C)(C)c2ccccc21,-5.9,102.9,130.6*,-22.6,-8.6
C/C(=N\NC(=O)c1ccccc1)c1c(O)n(C2CCCCC2)c(=O)[nH]c1=O,-1.4,2.8,0.0,-5.9,4.1
C/C(=N\NC(=O)c1ccccc1O)c1c(O)n(C2CCCCC2)c(=O)[nH]c1=O,-0.9,-18.4*,.,3.6,0.6
O=c1[nH]c2ccccc2n1C1CCN(C(c2cc3ccccc3o2)c2nnnn2-c2ccc3c(c2)OCCO3)CC1 (centres undefined),-0.3,15.1,0.0,-10.8,-12.1
COc1ccc(-c2nc3ccccc3n2OC(=O)N(C)C)cc1,-3.4,.,.,113.9*,.
O=C(Cc1ccccn1)N1CCCCN2[C@H](C1)[C@H](c1ccc(-c3ccccc3)cc1)[C@@H]2CO,0.6,0.0,0.1,0.7[16.7 µM],43.0*
Cc1ccccc1C(=O)NCCN1CCC2(CC1)C(=O)NCN2c1ccccc1,.,5.6,0.0,.,-1.3
